# Screening data: PubChem BioAssay, The Scripps Research Institute Molecular Screening Center
# CHO-K1 Ca antag: nonselective inhibitor or artifact in parental CHO-K1 cells; inhibition, % at 3 µM; 360,000 tested, 0.6% active; ATP-induced calcium, Fluo-8 fluorescence;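 active = inhibition above a per-plate cutoff, the plate's mean sample inhibition plus 3 SD, cut at about 24% in these data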;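 note: 0% = DMSO plus EC80 ATP and 100% = DMSO alone without ATP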
# OX1R antag-1: OX1R (HCRTR1) antagonists, primary screen, fluorescence, CHO/OX1R cells, Fluo-8 calcium, orexin A; inhibition, % at 5 µM; Fluo-8 calcium fluorescence; 330,000 tested, 0.43% active; AID 434989, 2010;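 active = inhibition above its plate's threshold, mean inhibition of all tested compounds on the plate plus 3 SD, cut at about 37% in these data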;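 note: 0% = orexin A challenge wells and 100% = SB-334867-A antagonist wells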
# Target sequence (O43613 whole entry, looked up): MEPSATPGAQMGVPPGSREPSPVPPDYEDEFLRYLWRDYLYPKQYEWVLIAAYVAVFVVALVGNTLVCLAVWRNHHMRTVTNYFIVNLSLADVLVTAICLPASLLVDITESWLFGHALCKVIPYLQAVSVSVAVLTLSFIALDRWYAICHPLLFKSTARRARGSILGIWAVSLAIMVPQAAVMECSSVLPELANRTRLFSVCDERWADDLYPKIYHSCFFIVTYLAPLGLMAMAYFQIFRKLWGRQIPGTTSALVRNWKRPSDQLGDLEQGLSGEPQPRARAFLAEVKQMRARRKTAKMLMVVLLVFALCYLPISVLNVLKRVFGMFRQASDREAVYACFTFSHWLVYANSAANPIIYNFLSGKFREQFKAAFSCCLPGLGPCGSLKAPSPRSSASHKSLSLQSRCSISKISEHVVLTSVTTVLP
# CHO parental Ca: ATP-evoked calcium signal inhibitors, parental CHO, primary screen, counter-screen for OX1R antagonist project, cell-based, fluorescence, Fluo-8 calcium dye | inhibition, % at 5.6 µM | AID 463079, 2010 | parental CHO-K1, ATP-induced calcium, Fluo-8 fluorescence | 330,000 tested, 0.63% active;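 active = inhibition above that plate's mean sample inhibition plus 3 SD, cut at about 26% in these data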;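 note: 0% = ATP-challenged DMSO wells and 100% = DMSO wells without ATP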
#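 Material – parental CHO cells · Reagent – ATP stimulus · Compound – single nominal dose of 5.6 µM per compound · Detection – Fluo-8 fluorescence · Read-out basis – percent inhibition of calcium signal · Controls – ATP-challenged DMSO wells low, unchallenged DMSO wells high · Repeats – no replicates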
# CHO-K1 Ca PAM: nonselective calcium activators in parental CHO-K1 cells, primary screen, counter-screen for M1 PAM project, cell-based, Fluo-8 calcium fluorescence, full deck, 1536-well; ATP EC20; 0% at ATP EC20, 100% at ATP max; activation, % at 3 µM; AID 602247, 2012; 360,000 tested, 0.02% active;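 active = activation above the run cutoff, the mean activation of all test compounds plus 3 SD, cut at about 40% in these data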;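 note: peak over basal fluorescence ratio in a 140 s read after ATP addition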
# M1 ag parental: counter-screen for M1 agonists: effect in parental CHO-K1 cells; Fluo-8 calcium fluorescence; scaled to maximal ATP response, vehicle zero; activation, % at 3 µM; 360,000 tested, 0.48% active; in the data active = activation above about 15%;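 note: untransfected CHO-K1 host cells lacking M1 receptor as counterscreen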
# OX1R antag-2: antagonists of human orexin 1 receptor (OX1R). 330,000 tested, 1.8% active. Orexin/Hypocretin receptor type 1 (Homo sapiens), O43613. AID 485270, 2010. OX1R-expressing cells, FRET antagonist read-out. inhibition, % at 6.6 µM; in the data active = inhibition mostly above about 38%, no sharp cut-off; inactive = mostly below about 40%;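 note: 0% = agonist challenge alone and 100% = reference antagonist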
# * = called active by the depositor; · = no result shown. In the library only some 2.9% were active in any assay of this set; here they are far more common.
SMILES,CHO-K1 Ca antag,OX1R antag-1,CHO parental Ca,CHO-K1 Ca PAM,M1 ag parental,OX1R antag-2
Cc1cc(-c2ccc(C)c(S(=O)(=O)NCCCN3CCN(c4ccccc4F)CC3)c2)on1,8.1,66.8*,61.4*,-23.0,11.9,40.3
O=C(O)CC1(c2ccc(F)cc2)C2CC3CC(C2)CC1C3 (centres undefined),-14.5,-19.3,-6.5,2.6,-0.1,15.1
Cc1ccccc1-n1c(C)n[nH]c1=S,8.9,-12.5,-10.3,6.8,0.0,5.7
O=S(=O)(NN1CCOCC1)c1cc(Cl)cc(Cl)c1O,-13.7,-5.8,6.1,20.3,1.3,1.6
O=c1oc2cc(O)ccc2cc1-c1nc2c(s1)CCc1ccccc1-2,8.8,50.0*,49.9*,10.1,10.4,16.7
Cc1ccc(C(=O)Nc2ccc3nccnc3c2)cc1,-12.7,-16.6,-22.2,17.0,0.5,45.8
CSc1nnnn1CCn1nnnc1SC,35.9*,-12.0,-4.2,-9.5,-0.5,22.6
CCC(C)Sc1cccc(-c2nc3ccc(C)cn3c2NCc2ccccc2)c1 (centres undefined),-0.7,61.5*,49.2*,-10.1,1.9,44.0
Cc1ccc(F)c(CNC(=O)C2(C)CCCN2C(=O)C(C)C)c1F (centres undefined),11.0,·,·,-6.9,-0.1,·
CCN(CC)S(=O)(=O)c1cccc(NC(=O)CNc2cccc(S(=O)(=O)N3CCCC3)c2)c1,31.9*,28.2,56.9*,-17.3,6.0,25.4
C/C=C(/C)C(=O)OC1CC(C)(C)C[C@H]2C3=CC[C@@H]4[C@@]5(C)CCC(O[C@@H]6O[C@@H](C(=O)O)[C@@H](O)C(O[C@@H]7OC[C@H](O)[C@@H](O)[C@@H]7O[C@@H]7OC(CO)C(O)[C@@H](O)[C@@H]7O)C6O[C@@H]6OC(CO)C(O)C(O)C6O)[C@@](C)(CO)[C@@H]5CC[C@]4(C)[C@]3(C)CC(O)[C@@]12CO (some centres undefined),49.0*,104.3*,100.8*,-21.5,66.7*,24.5
CCn1cc(/C=C/c2cc[n+](C)cc2)c2ccccc21,-6.3,-17.8,-4.2,1.1,2.2,45.1*
CCOC(=O)N1CCN(C(=O)C[C@@H]2C[C@@]3(C(=O)OC)CCCCC=C3N(Cc3ccccc3)C2=O)CC1,-21.7,·,·,19.4,3.2,·
O=C(COC(=O)c1ccc([N+](=O)[O-])s1)NCCc1ccccc1,-10.2,-9.8,-12.1,8.1,0.7,27.2*
COc1ccc(CN(C)C(=O)c2cc(-c3ccccc3)nc3ccc(C)cc23)c(OC)c1OC,19.3,10.4,-15.2,-11.1,17.7*,62.6*
CCN1C(=O)N/C(=C/c2ccc(Sc3ccc(C)cc3)o2)C1=O,-10.4,61.1*,63.9*,19.6,1.5,52.2
O=C(Nc1nc2ccccc2[nH]1)Nc1ccccc1F,-8.2,-6.1,9.5,4.1,4.4,23.1
c1ccc2c(c1)[nH]c1nc3nncn3nc12,-19.0,-15.0,-12.9,21.4,0.0,53.3*
COc1ccc(CCNC(=O)c2cc(=O)c3cc(C)ccc3o2)cc1OC,-7.0,-3.8,7.9,-6.4,17.3*,17.8
O=C(Nc1ccncc1)Nc1ccc(F)c(Cl)c1,23.7*,21.5,22.5,-0.3,11.2,20.4
COc1ccc(C(C)=O)c(Oc2ccc(S(=O)(=O)N3CCOCC3)cn2)c1,-8.9,3.0,-17.7,8.3,-0.5,3.2
O=C(Nc1ccc(C(=O)O)cc1)Nc1ccc([N+](=O)[O-])cc1,1.9,-10.4,-8.7,-4.6,0.0,9.1
CN(C)N1C(=O)/C(=C/c2ccco2)SC1=Nc1ccccc1,19.9,-19.1,-13.1,-18.3,2.6,15.6
O=NN(CCc1ccncc1)c1ccc(OCc2ccccc2)cc1,20.9,38.3*,62.0*,-7.5,12.8,52.7
C=CCn1c(SCC(=O)NCC(c2ccccc2)N(C)C)nnc1C1CCCCC1 (centres undefined),-6.0,-27.3,-21.1,5.2,-0.1,7.4
SMILES,CHO-K1 Ca antag,OX1R antag-1,CHO parental Ca,CHO-K1 Ca PAM,M1 ag parental,OX1R antag-2
Cc1ccc(S(=O)(=O)N2[C@@H](c3ccc(Cl)cc3)C(C(=O)O)=CC[C@H]2c2ccc(Cl)cc2)cc1,-18.2,11.9,2.2,10.0,-0.3,57.6*
CCOC(=O)N/N=C\c1ccc([N+](=O)[O-])s1,-2.1,-4.1,-4.3,13.7,0.6,52.4*
CN(Cc1ccc(Cl)s1)C(=O)CSc1nnc(C2CC2)n1C1CC1,-8.6,-0.1,-1.4,2.9,0.1,-1.3
O=C(COC(=O)/C=C/c1cccc(C(F)(F)F)c1)NCCN1C(=O)CSC1=O,6.3,-15.6,-19.7,-14.2,0.6,10.7
COc1ccc(/C=C2\CCCc3c2nc2ccccc2c3C(=O)O)cc1OC,·,6.8,2.8,·,·,63.1*
COc1cccc(C(=O)NC2CCCc3c2cnn3-c2ccc(C)c(C)c2)c1OC (centres undefined),38.4*,-20.2,-16.0,-12.0,8.0,7.8
Cc1ccc(C(=O)N(CC(=O)NC2CCCC2)c2cccc(F)c2)s1,-6.3,-16.5,-8.4,0.2,-0.3,15.5
CC(C)Oc1ccc(C(CC(=O)O)Cc2ccccc2)cc1 (centres undefined),-8.7,-5.5,-3.1,12.9,0.2,5.2
CC1=NN(c2ccccc2)C(=O)/C1=C/c1c(O)n(-c2ccc(F)c(Cl)c2)[nH]c1=O,·,5.0,-4.0,·,·,74.2*
O=C(Nc1cccc2ccccc12)N1CCc2ccccc2C1,20.1,-27.2,-16.6,-7.5,-0.5,30.8
O=c1[nH]c(=O)c2nnc(N/N=C\c3ccc(O)cc3)nc2[nH]1,2.1,-14.2,-8.4,3.9,0.1,62.1*
CN(Cc1ccccc1)C(=O)c1cc2ccccc2o1,-23.1,6.4,-9.8,12.1,0.1,9.5
COc1cc(CNc2ccc3[nH]c(=O)[nH]c3c2)ccc1OCC(=O)NC(C)(C)C,10.6,-14.7,98.8*,5.4,0.4,27.9
CCOC(=O)C1CCCN(C(=O)c2ccc(-c3ccc([N+](=O)[O-])cc3)o2)C1 (centres undefined),17.4,-29.7,-13.0,-21.6,1.0,29.0
COc1ccc(/C=C2\SC(=N)N(c3nccs3)C2=O)cc1OC,12.3,27.6,26.4*,-6.7,2.6,72.6*
O=C(Nc1ccc(Cl)cc1)N1CCCN(c2ccc(C(F)(F)F)cc2[N+](=O)[O-])CC1,12.3,57.2*,34.8,-24.1,2.9,15.5
O=C(N/N=C/c1c(O)ccc2ccccc12)c1ccc[n+](CCO)c1,-15.7,-6.1,-0.3,23.0,-0.2,57.3*
CC(Oc1ccc(Cl)cc1)C(=O)NNC(=S)NC(=O)c1ccco1 (centres undefined),-3.5,6.1,-0.7,6.1,31.8*,-2.8
CC(C)CCN1C(=O)c2cccc3c(N)ccc(c23)C1=O,67.0*,91.2*,85.3*,-19.7,152.2*,35.0
O=C(C[n+]1ccccc1)N/N=C/c1ccc(Cl)cc1,12.4,-8.3,-5.1,-16.1,-0.1,3.7
CCOC(=O)c1nn(-c2cccc(Cl)c2)c2nc(Nc3ccccc3)cc(=O)n12,-8.2,-4.6,0.0,-5.4,0.1,8.5
Cc1noc(C)c1CCC(=O)NC1CCCN(Cc2ccc(CC(C)C)cc2)C1 (centres undefined),-9.5,-24.9,-29.2,-12.9,3.3,-0.7
